In article PMC6935887 (Journal of Medicinal Chemistry, 2019):
“And” between values parts separate entries of the source, which are not always exact repeats. Equal values may be shown once.

Legend:
hCCR2 [1] = biological target: T1, hCCR2 (Homo sapiens, UniProt P41597); test: [3H]-CCR2-RA-[R] displacement binding assay on U2OS-CCR2b membranes; conditions: displacement of ∼6 nM [3H]-CCR2-RA-[R] from U2OS cells stably expressing CCR2, 25 °C
T1 sequence (P41597 1-360 isoform P41597-2): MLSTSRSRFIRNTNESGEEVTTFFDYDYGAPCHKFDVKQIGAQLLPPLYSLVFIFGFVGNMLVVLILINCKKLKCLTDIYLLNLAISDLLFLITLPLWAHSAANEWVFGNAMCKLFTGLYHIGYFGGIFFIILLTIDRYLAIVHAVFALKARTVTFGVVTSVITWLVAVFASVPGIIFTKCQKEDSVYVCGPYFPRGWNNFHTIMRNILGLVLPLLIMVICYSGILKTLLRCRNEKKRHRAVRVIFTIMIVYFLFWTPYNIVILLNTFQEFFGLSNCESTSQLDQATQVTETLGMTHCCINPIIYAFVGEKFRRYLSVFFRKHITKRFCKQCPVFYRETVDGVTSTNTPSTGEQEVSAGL
In short: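 U2OS-CCR2b membranes (15–20 μg protein) were incubated with ~6 nM [3H]-CCR2-RA-[R] and at least 6 competitor concentrations. Buffer: 50 mM Tris-HCl, 5 mM MgCl2, 0.1% CHAPS, pH 7.4. Incubation 2 h at 25 °C. Rapid GF/B filtration, ten washes with ice-cold buffer (0.05% CHAPS), scintillation counting. Mean ± SEM of ≥3 experiments in duplicate.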

hCCR5 = hCCR5 (Homo sapiens, UniProt P51681); test: Tango β-arrestin recruitment assay in U2OS-CCR5 cells; type: cell-based; conditions: inhibition of CCL3-induced β-arrestin recruitment in U2OS-CCR5
hCCR5, sequence (P51681 whole entry): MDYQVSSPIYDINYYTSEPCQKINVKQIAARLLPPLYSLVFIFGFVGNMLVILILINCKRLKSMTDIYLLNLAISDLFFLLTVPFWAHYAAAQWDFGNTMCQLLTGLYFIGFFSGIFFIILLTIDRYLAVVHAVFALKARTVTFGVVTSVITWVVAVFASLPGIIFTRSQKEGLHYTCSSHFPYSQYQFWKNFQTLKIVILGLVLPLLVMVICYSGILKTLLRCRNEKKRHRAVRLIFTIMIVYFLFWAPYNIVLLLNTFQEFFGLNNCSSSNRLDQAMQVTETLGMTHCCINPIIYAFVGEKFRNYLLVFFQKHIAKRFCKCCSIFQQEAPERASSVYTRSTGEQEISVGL
In short: (§1)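 Tango bla U2OS cells (human CCR2b or CCR5) were trypsinized and seeded at 10 000 cells/well in FreeStyle medium. Agonist mode: CCL2 or CCL3 for 16 h, 37 °C, 5% CO2. Antagonist mode: 30 min room-temperature preincubation with increasing compound (≤0.5% DMSO final), then 16 h with EC80 CCL2 (5 nM, CCR2) or CCL3 (14 nM, CCR5). LiveBLAzer-FRET B/G substrate 2 h; excitation 400 nm, 460/535 nm emission ratio.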

hCCR2 [2] = biological target: T1, hCCR2; test: Tango β-arrestin recruitment assay in U2OS-CCR2 cells; type: cell-based; conditions: inhibition of CCL2-induced β-arrestin recruitment in U2OS-CCR2
In short: as §1

CCR2 = conditions: read-out: IC50 in CCR2 calcium flux assay; previously reported activity; cited from earlier work

Nc1nc2[nH]c(C3CC3)c(Cc3cccc(Cl)c3)c(=O)n2n1 [Compound 8, 2-Amino-6-(3-chlorobenzyl)-5-cyclopropyl[1,2,4]triazolo[1,5-a]pyrimidin-7(4H)-one]
pKi ± SEM (hCCR2 [1]): 8.90 ± 0.04
Hill slope (nH) (hCCR5): −2.2 ± 0.3
Hill slope (nH) (hCCR2 [2]): −2.7
IC50 (CCR2): 16 nM and ~20 nM
